# S1P2 agonist: S1P2 receptor agonists, primary screen, cell-based; Sphingosine 1-phosphate receptor 2 (Homo sapiens), O95136; S1P2-expressing cell line, agonist reporter read-out; activation, % at 4.5 µM; actives 0.46% (n = 97,000); AID 729, 2007; in the data active = activation above about 16%
# Target sequence (O95136 whole entry, looked up): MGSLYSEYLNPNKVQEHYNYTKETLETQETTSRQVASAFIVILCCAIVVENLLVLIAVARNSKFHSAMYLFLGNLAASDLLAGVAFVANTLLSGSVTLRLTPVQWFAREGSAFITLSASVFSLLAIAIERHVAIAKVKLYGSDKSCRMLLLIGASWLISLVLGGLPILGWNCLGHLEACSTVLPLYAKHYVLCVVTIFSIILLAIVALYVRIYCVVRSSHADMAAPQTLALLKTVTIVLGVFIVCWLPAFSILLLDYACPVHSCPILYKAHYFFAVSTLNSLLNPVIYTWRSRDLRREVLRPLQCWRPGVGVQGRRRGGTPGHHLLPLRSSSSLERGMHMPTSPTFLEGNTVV
# HIV Rev-RRE inh: HIV-1 Rev-RRE binding inhibitors, primary screen, biochemical, FRET, protein-RNA interaction. P05866. inhibition, % at 8 µM. actives 0.79% (n = 97,000). Rev peptide-RRE RNA binding;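 active = inhibition above the screen-wide mean plus 3 SD, cut at about 35% in these data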
#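 Assay system: labelled RRE RNA duplex and labelled Rev peptide / Medium: HEPES pH 7.5 salt buffer with EDTA / Reagent: labelled Rev peptide / Schedule: 5 + 15 min at 25 °C / Signal: FRET, excitation 480 nm, emission 540 nm donor and 671 nm acceptor / Benchmarks: DMSO and neomycin B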
# S1P2 antag: human S1P2 receptor antagonists, primary screen, cell-based; cell-based S1P2 antagonist assay, inhibition at 5 uM; inhibition, % at 5 µM; actives 0.21% (n = 97,000); AID 736, 2007; in the data active = inhibition above about 45%;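 also: CRE beta-lactamase reporter cells expressing human S1P2 stimulated with S1P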
# GALR2 agonist: GALR2 receptor agonists, primary screen, cell-based. actives 0.48% (n = 140,000). activation, % (no concentration beside the values). GALR2-expressing cells, agonist activation read-out; in the data active = activation above about 5%, passing the limit was not always enough
# GALR2 blocker: GALR2 antagonists in receptor-expressing cells, primary screen. Galanin receptor type 2 (Homo sapiens), O43603. antagonist mode. inhibition, % at 4 µM. actives 0.39% (n = 140,000). AID 828, 2007;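 also: cells stimulated with galanin 1-16 at roughly its EC80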
# GALR2 ant conf: GALR2 antagonists, retest of hits, confirmation, cell-based; shares compounds with GALR2 blocker; inhibition, % at 4 µM; GALR2-expressing cells, antagonist mode, inhibition; actives 60% (n = 480); AID 866, 2007;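 also: cells stimulated with galanin at about its EC80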
# BLA inh counter: inhibitors of NFAT-driven beta-lactamase reporter, confirmation, counter-screen for GALR2 antagonist project, CHO NFAT-bla cells, FRET readout. shares compounds with GALR2 blocker. thapsigargin-stimulated. inhibition, % at 4.2 µM. actives 36% (n = 480);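 active = inhibition above the mean inhibition across tested compounds plus 3 SD, cut at about 27% in these data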
# Hits are given with their value; . = inactive; / = not tested or not shown. A selection: hits, their analogues and other compounds. The true share with any hit is near 1.6%. Rule as the data show it, unless noted: active = inhibition above about 27%; inactive = the rest.
SMILES,S1P2 agonist,HIV Rev-RRE inh,S1P2 antag,GALR2 agonist,GALR2 blocker,GALR2 ant conf,BLA inh counter
Cc1cc(C)nc(/N=C(\N)Nc2ccc(F)c([N+](=O)[O-])c2)n1,.,.,.,.,.,/,/
CCOc1ccc(C2=Nn3c(nnc3-c3ccccc3OC)SC2)cc1,.,.,.,5.3,33,32,60
CCOc1ccc(-c2nnc3n2N=C(c2ccc(OC)cc2)CS3)cc1,.,.,.,.,.,/,/
CCOC(=O)c1c(CC(C)C)csc1NC(=O)COC(=O)c1cc(OC)c(OC)cc1[N+](=O)[O-],/,/,/,.,.,/,/
CC(=O)N1CC=C2C(C#N)=C(N)C(C#N)(C#N)C(CCc3ccccc3)C2C1 (stereo unspecified),/,/,/,.,.,/,/
Cn1cnc([N+](=O)[O-])c1S(=O)(=O)c1ccc(Cl)cc1,/,/,/,.,38,41,.
Cc1cc(C)c2c(N)c(-c3nc4ccccc4[nH]3)sc2n1,.,.,.,.,28,.,.
C=CCOc1ccc2nnc(C)n2n1,/,/,/,.,.,/,/
CC(C)(C)C1=C(C#N)C(c2ccncc2)C(C#N)=C(N)O1 (stereo unspecified),/,/,/,.,32,.,.
CC(=O)Nc1ccc(Nc2c3c4c(cccc4n(C)c2=O)C(=O)c2ccccc2-3)cc1,/,/,/,.,.,/,/
c1ccc2c(c1)[nH]c1c(NCC3CCCO3)ncnc12 (stereo unspecified),.,.,.,.,28,27,.
CC(=O)Oc1ccc2cc(-c3nc4ccccc4n3C)c(=O)oc2c1,38,.,.,23,37,.,30
Cc1ccsc1C1Nc2ccccc2C(=O)N1O (stereo unspecified),/,/,/,.,.,/,/
CN1C2CCC1/C(=C/c1cccn1C)C(=O)/C2=C\c1cccn1C,/,/,/,.,.,/,/

# Assay outcomes deposited in PubChem BioAssay by The Scripps Research Institute Molecular Screening Center.
